# Rev-erbA mod = modulators of human Rev-erb alpha DNA binding. AID 1259318. Rev-erbα–FITC-DNA binding, fluorescence polarization, 90 min. actives 0.79% (n = 370,000). P20393. activity, % at 10 µM;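 active = activity above about 14%, limit read from the data; passing the limit was not always enough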;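 also: 0% = DMSO wells with 35 nM protein and 100% = DMSO wells with 750 nM protein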
# Target sequence (P20393 whole entry, looked up): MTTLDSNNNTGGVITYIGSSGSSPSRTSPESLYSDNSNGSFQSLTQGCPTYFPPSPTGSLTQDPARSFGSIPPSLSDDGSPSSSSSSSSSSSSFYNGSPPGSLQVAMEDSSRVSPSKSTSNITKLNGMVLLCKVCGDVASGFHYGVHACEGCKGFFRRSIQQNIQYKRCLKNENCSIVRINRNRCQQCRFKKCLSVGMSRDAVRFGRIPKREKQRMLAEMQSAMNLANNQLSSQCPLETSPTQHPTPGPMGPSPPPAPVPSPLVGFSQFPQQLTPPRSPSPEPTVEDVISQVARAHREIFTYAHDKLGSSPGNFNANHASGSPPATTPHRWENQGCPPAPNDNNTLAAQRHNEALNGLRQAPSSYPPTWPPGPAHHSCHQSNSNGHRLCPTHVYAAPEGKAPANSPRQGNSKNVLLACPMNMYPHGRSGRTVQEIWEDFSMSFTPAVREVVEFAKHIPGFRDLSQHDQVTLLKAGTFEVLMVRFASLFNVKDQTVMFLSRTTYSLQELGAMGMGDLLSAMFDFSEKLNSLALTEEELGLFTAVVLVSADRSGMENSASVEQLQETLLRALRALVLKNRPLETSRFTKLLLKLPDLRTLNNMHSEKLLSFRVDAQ
# NR2E3 ag-1 = activates human NR2E3 receptor; Q9Y5X4; CHO-S Gal4-NCOR/VP16-NR2E3 two-hybrid, luciferase; inhibition of corepressor binding, % at 3.98 µM; actives 0.35% (n = 360,000); AID 602229;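 active = inhibition above the mean of all tested compounds plus 3 SD, cut at about 70% in these data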;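 also: 0% = DMSO with NR2E3 transfected cells and 100% = cells lacking NR2E3 construct; higher means lower luciferase signal from less NR2E3 corepressor binding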
# PG9 binder = binds the HIV-1 gp120 antibody PG9. inhibition, % at 6.7 µM. AID 624416. actives 0.43% (n = 360,000). TR-FRET gp120-PG9 antibody binding; in the data active = inhibition above about 8.5%
# NR2E3 ag-2 = agonists of human nuclear receptor NR2E3. AID 2300. Q9Y5X4. GST-NR2E3/biotin-RetCOR TR-FRET, 1536-well. inhibition of corepressor binding, % at 4.78 µM. actives 0.12% (n = 320,000);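 active = percent inhibition above the cutoff of mean plus 3 SD of all tested compounds, set per screening campaign, cut at about 20% in these data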;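 also: 0% = DMSO wells and 100% = biotin wells as full block of FRET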
#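 System: GST-NR2E3 and biotin-RetCOR proteins; probe or stimulus: 7 nM biotin-RetCOR; doses: compound at 4.8 µM, single dose; schedule: Compound–protein incubation for 5 h at 4 °C; detection: time-resolved FRET; read-out: percent inhibition; controls: biotin wells as high control, 0.6% DMSO wells as low control; format: 1536-well plates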
# NR2E3 ag confirm = NR2E3 (human) agonism, confirmation; shares compounds with NR2E3 ag-2; cell-free NR2E3 corepressor release, TR-FRET, 5 h; activation (reported as inhibition), % at 3.98 µM; actives 39% (n = 360); AID 2379; in the data active = activation above about 20%
# PPARg-NCOR2 ctr = counter-screen for NR2E3 agonists: human PPARgamma-NCOR2 interaction agonists. shares compounds with NR2E3 ag-2. AID 504787. TR-FRET PPARg-NCOR2 coregulator interaction, biochemical. inhibition, % at 3.98 µM. actives 45% (n = 360); in the data active = inhibition above about 20%;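 also: 0% = DMSO vehicle and 100% = wells without protein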
# An asterisk follows results filed as active; x = no result shown. Shown are actives, neighbours in structure and some others; about 1.5% of the full set was active somewhere.
SMILES,Rev-erbA mod,NR2E3 ag-1,PG9 binder,NR2E3 ag-2,others
COC(=O)[C@@]1(C(C)C)N=C(c2cc(OC)c(OC)c(OC)c2)[C@]2(O1)C(=O)N(Cc1cn(-c3ccccc3)nn1)c1cccc(Cl)c12,6,x,x,x,
C#CCn1c(=NC(=O)CSC(C)=O)sc2cc(F)ccc21,x,15,x,27*,NR2E3 ag confirm=11;PPARg-NCOR2 ctr=20*
Cc1ccc(-c2cc(-c3nnc(SCC(=O)Nc4cccc5ccccc45)n3N)[nH]n2)cc1,-3,x,x,x,
O=C(O)c1cccc(S(=O)(=O)NCC(=O)N2CCN(c3ccccn3)CC2)c1,1,x,x,x,
CN(C)CCN1C(=O)C(O)=C(C(=O)c2cc3ccccc3o2)C1c1ccccn1 (stereo not given),x,x,x,27*,NR2E3 ag confirm=2;PPARg-NCOR2 ctr=4
COc1ccccc1-c1noc(-c2cccnc2)n1,2,-39,-1,5,
O=c1[nH]c(SCc2ccc(Cl)cc2)nc2ccsc12,-6,x,-1,0,
CC(=O)NCCNc1nc2c(-c3cccc(C)c3)nnn2c2ccccc12,1,2,4,2,
CCOc1ccc(-n2nc3c(=S)[nH]nc(C)c3c2C)cc1,4,1,42*,26*,NR2E3 ag confirm=15;PPARg-NCOR2 ctr=22*
C=C(C)Cn1c(SCC(=O)N/N=C(\C)c2ccc([N+](=O)[O-])cc2)nnc1-c1ccc(Br)cc1,-1,x,x,x,
Cn1c(N)c(C(=O)CSc2nnc(C3CC3)n2-c2ccccc2)c(=O)[nH]c1=O,-12,-16,-1,x,
COc1ccc(CCN2CCC(Nc3nc4ccccc4n3Cc3ccc(F)cc3)CC2)cc1,-7,-9,1,0,
CC1(C)Cc2c(c(-c3ccccc3)nc3sc4c(=O)[nH]c(=S)[nH]c4c23)CO1,x,x,x,20*,NR2E3 ag confirm=19;PPARg-NCOR2 ctr=11
CC1NC(=O)NC1CCCCCC(=O)Nc1ccc(F)cc1 (stereo not given),-8,-18,0,86*,NR2E3 ag confirm=89*;PPARg-NCOR2 ctr=90*
Cc1nn(C)c(C)c1N1C(=O)c2cccc3c(Br)ccc(c23)C1=O,0,-8,4,5,
Cc1nc(SCC(=O)NCc2ccco2)c2c3c(sc2n1)CCCC3,6,-57,-1,0,
COc1ccccc1C(c1nnnn1CCc1ccccc1)N1CCCCCC1 (stereo not given),-1,-24,0,-1,
Cc1cc(N2CCN(C(c3ccccc3)c3ccccc3)CC2)n2ncnc2n1,-6,-24,1,4,
Cc1ccc(S(=O)(=O)Nc2nc(-c3ccccc3)cs2)cc1,-1,-18,-2,0,
CCCCNS(=O)(=O)CC1NCc2cc(OC)ccc21 (stereo not given),-1,x,x,x,
CCSc1cnn(-c2ccccc2)c(=O)c1SCC,-3,-17,1,21*,NR2E3 ag confirm=4;PPARg-NCOR2 ctr=0
COc1ccc(-c2cc3ccccc3oc2=O)cc1,-3,-133,0,0,
CCOC(=O)c1c(-c2ccc(C)s2)csc1N,1,-8,-3,68*,NR2E3 ag confirm=-4;PPARg-NCOR2 ctr=-5
COc1cc(Br)c(C(=O)c2nccc3cc(OC)c(OC)cc23)cc1OC,10,-36,-2,28*,NR2E3 ag confirm=24*;PPARg-NCOR2 ctr=9
C=CCOc1ccc(C(=O)Nc2ccc3c(c2)n(C)c(=O)n3C)cc1,8,-14,1,x,
SMILES,Rev-erbA mod,NR2E3 ag-1,PG9 binder,NR2E3 ag-2,others
CCOC(=O)C1Nc2ccc(C(=O)O)cc2C2C=CCC12 (stereo not given),14,-37,-4,30*,NR2E3 ag confirm=11;PPARg-NCOR2 ctr=7
O=C(NCc1ccco1)c1ccccc1NS(=O)(=O)c1ccc(Cl)s1,-1,10,0,-1,
COc1ccc(NC(=O)c2sc3nc(N4CCOCC4)c4c(c3c2N)CC(C(C)C)OC4)c(OC)c1 (stereo not given),-4,-15,-2,3,
Oc1cc(O)cc(C=Cc2ccc(O)c(O)c2)c1,-15,x,-3,x,
O=C1C=C(N2CCOCC2)c2ccccc2C1=O,-4,17,-10,33*,NR2E3 ag confirm=38*;PPARg-NCOR2 ctr=65*
COc1ccc(CCN2C(=O)C(O)=C(C(=O)c3ccco3)C2c2cccs2)cc1OC (stereo not given),2,9,4,24*,NR2E3 ag confirm=18;PPARg-NCOR2 ctr=14
COC(=O)c1c(N)[nH]c(C(=O)c2ccccc2)c1-c1ccc(Cl)cc1,-6,-40,0,x,
NC(=O)C(c1ccccc1)(c1ccccc1)[C@H]1CCN(CCc2ccc3c(c2)CCO3)C1,8,x,x,x,
CCSc1nnc(NC(=O)CCc2ccccc2)s1,10,-18,2,40*,NR2E3 ag confirm=9;PPARg-NCOR2 ctr=7
Nc1ccc(N2CCCCC2)c2nonc12,0,-43,-2,43*,NR2E3 ag confirm=-16;PPARg-NCOR2 ctr=-14
Fc1ccc(NCc2nnc(SCc3nnc(-c4ccccc4)o3)n2CC2CCCO2)cc1 (stereo not given),2,-5,1,36*,NR2E3 ag confirm=-18;PPARg-NCOR2 ctr=4
Cc1cc(C)nc(NC(=S)Nc2cccc(F)c2)c1,7,-61,-4,21*,NR2E3 ag confirm=-4;PPARg-NCOR2 ctr=34*
CCOc1cc2[nH]c(=S)n(CCCC(=O)NCc3ccco3)c(=O)c2cc1OCC,12,-1,x,4,
CC(C)(C)c1cc(=O)n(-c2ccccc2)[nH]1,-4,7,0,29*,NR2E3 ag confirm=-4;PPARg-NCOR2 ctr=1
CC(=O)Nc1cccc(NC(=O)CSc2nnc3ccc(-c4ccccn4)nn23)c1,0,3,-1,0,
O=C(CCC(=O)OCC(=O)c1ccc(-c2ccccc2)cc1)Nc1cccc(Cl)c1,5,6,9.0*,2,
Cc1ccccc1NC(=O)c1sc2nc(N3CCOCC3)c3c(c2c1N)CCCC3,3,-89,5,23*,NR2E3 ag confirm=-10;PPARg-NCOR2 ctr=3
Nc1c(C(=O)NCCc2ccccc2)sc2nc(N3CCOCC3)c3c(c12)CCCC3,-4,0,7,27*,NR2E3 ag confirm=3;PPARg-NCOR2 ctr=3
O=c1[nH]cnc2cc(-c3ccccc3)sc12,2,-71,1,1,
COC(=O)CCCC[C@H]1SC[C@H]2NC(=O)N[C@]21O,x,x,x,63*,NR2E3 ag confirm=61*;PPARg-NCOR2 ctr=47*
